Legend:
Conditions in all cases: pyramidal neuron
[1] = Ability to directly depolarize CA1 pyramidal neurons of rat hyppocampal slices before exposure to quisqualic acid; type: functional, cell-based
Procedure, shortened: (§1)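 Transverse hippocampal slices (500 μM as printed) from 25-60 day old male Sprague-Dawley rats, preincubated 20-30 min in high Mg2+/low Ca2+ medium, held at 28 °C. Submerged in microperfusion chamber at 34 °C, 95% O2/5% CO2. Schaffer collateral stimulation, stratum radiatum recording of peak field potential amplitude. IC50 (50% inhibition) interpolated from concentration-response data, mean of four experiments; measured before and after 5 min 20 μM quisqualic acid, then after 10 min 2 mM L-α-AA reversal.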

[2] = Sensitization of CA1 pyramidal neurons to depolarizations by L-AP6 after exposure to quisqualic acid; type: functional, cell-based, Rattus norvegicus
[3] = Sensitization of CA1 pyramidal neurons to depolarizations by L-AP6 after reversal with L-alpha-AA; type: functional, cell-based, Rattus norvegicus
Procedure, shortened: (§2)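 Rat (male Sprague-Dawley, 25-60 days) hippocampal slices, submerged, 34 °C, 95% O2/5% CO2; Schaffer collateral stimulation with stratum radiatum CA1 field potential recording. L-AP6 IC50 for 50% inhibition of peak amplitude interpolated from concentration-response curves, mean of four experiments; determined before and after slice exposure to sensitizing agent in place of quisqualic acid, then after 2 mM L-α-AA reversal.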

[4] = Sensitization of CA1 pyramidal neurons to depolarizations by L-AP6 before exposure to quisqualic acid; type: functional, cell-based, Rattus norvegicus; procedure, shortened: as §2
[5] = Ability to directly depolarize CA1 pyramidal neurons of rat hyppocampal slices after exposure to quisqualic acid; type: functional, cell-based; procedure, shortened: as §1
[6] = Ability to directly depolarize CA1 pyramidal neurons of rat hyppocampal slices after reversal with L-alpha-AA; type: functional, cell-based; procedure, shortened: as §1
[7] = ability to directly depolarize CA1 pyramidal neurons of rat hyppocampal slices after exposure to quisqualic acid; type: functional, cell-based
Procedure, shortened: (§3)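 Transverse hippocampal slices from 25-60 day old male Sprague-Dawley rats, preincubated 20-30 min in high Mg2+/low Ca2+ medium. Submerged at 34 °C under 95% O2/5% CO2. Schaffer collaterals stimulated; field potential peak amplitude recorded in CA1 stratum radiatum. Concentration-response curves run before, after 5 min 20 μM quisqualic acid, and after 10 min 2 mM L-α-AA reversal. IC50 interpolated; mean of four experiments.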

[8] = ability to directly depolarize CA1 pyramidal neurons of rat hyppocampal slices after reversal with L-alpha-AA; type: functional, cell-based; procedure, shortened: as §3
[9] = ability to directly depolarize CA1 pyramidal neurons of rat hyppocampal slices before exposure to quisqualic acid; type: functional, cell-based; procedure, shortened: as §3
[10] = sensitization of CA1 pyramidal neurons to depolarizations by L-AP6 after exposure to quisqualic acid; type: functional, cell-based, Rattus norvegicus
Procedure, shortened: (§4)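 Male Sprague-Dawley rat (25-60 day) hippocampal slices were perfused at 34 °C. Schaffer collaterals were stimulated with field potential recording in CA1 stratum radiatum. L-AP6 concentration-response curves were run before and after exposure to test compound substituted for quisqualic acid, then after 10 min 2 mM L-α-AA. IC50 for 50% peak-amplitude inhibition was interpolated.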

[11] = sensitization of CA1 pyramidal neurons to depolarizations by L-AP6 after reversal with L-alpha-AA; type: functional, cell-based, Rattus norvegicus; procedure, shortened: as §4
[12] = sensitization of CA1 pyramidal neurons to depolarizations by L-AP6 before exposure to quisqualic acid; type: functional, cell-based, Rattus norvegicus; procedure, shortened: as §4
[13] = sensitization of CA1 pyramidal neurons by 2 to depolarizations by L-AP4, L-AP5 and L-AP6 after reversal with L-alpha-AA; type: functional, cell-based, Rattus norvegicus
Procedure, shortened: (§5)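 Rat hippocampal slices were submerged at 34 °C under 95% O2/5% CO2. Stimulating and recording electrodes sat in CA1 stratum radiatum to record extracellular synaptic field potentials. IC50 of L-AP4, L-AP5 and L-AP6 was measured three times: before, after 20 min exposure to 20 mM test compound in place of quisqualic acid, and after 20 min 2 mM L-α-AA.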

[14] = sensitization of CA1 pyramidal neurons by 2 to depolarizations by L-AP4, L-AP5 and L-AP6 before exposure to quisqualic acid; type: functional, cell-based, Rattus norvegicus; procedure, shortened: as §5
[15] = sensitization of CA1 pyramidal neurons by 2 to depolarizations by L-AP4,L-AP5 and L-AP6 after exposure to quisqualic acid; type: functional, cell-based, Rattus norvegicus; procedure, shortened: as §5

| IC50 [1] [µM] | IC50 [5] [µM] | SMILES | IC50 [2] [µM] | IC50 [4] [µM] | IC50 [10] [µM] | IC50 [13] [µM] | IC50 [14] [µM] | further results |
| --- | --- | --- | --- | --- | --- | --- | --- | --- |
| 1000 | 530 | O=C(O)[C@@H]1C[C@@H](n2oc(=O)[nH]c2=O)CN1 | 780 | > 10000 |  |  |  | IC50 [3]: > 10000 µM; IC50 [6]: 1100 µM |
| 15 | 14 | O=C(O)[C@@H]1C[C@H](n2oc(=O)[nH]c2=O)CN1 | > 10000 | > 10000 |  |  |  |  |
|  |  | N[C@@H](CCn1oc(=O)[nH]c1=O)C(=O)O |  |  | 170 |  |  | IC50 [7]: 5.5 µM; IC50 [8]: 20 µM; IC50 [9]: 9.8 µM; IC50 [11]: 12000 µM; IC50 [12]: 11000 µM |
| > 10000 | > 10000 | O=C(O)CCn1oc(=O)[nH]c1=O | > 10000 | > 10000 |  |  |  |  |
| 5400 | 3800 | NCCn1oc(=O)[nH]c1=O | > 10000 | > 10000 |  |  |  |  |
|  |  | NC(CCCP(=O)(O)O)C(=O)O (centres undefined) |  |  |  | 2200 | 2300 | IC50 [15]: 310 µM |
|  |  | NC(CCCCP(=O)(O)O)C(=O)O (centres undefined) |  |  | 170 | 12000 | 11000 |  |
|  |  | N[C@@H](CCP(=O)(O)O)C(=O)O |  |  |  | 1700 | 1500 | IC50 [15]: 260 µM |
|  |  | N[C@@H](Cn1oc(=O)[nH]c1=O)C(=O)O [QUISQUALATE] |  |  | 40 |  |  | IC50 [7]: 4 µM; IC50 [8]: 26 µM; IC50 [9]: 7 µM; IC50 [11]: 1900 µM; IC50 [12]: > 10000 µM |

Source: ChEMBL document CHEMBL1127797, “Synthesis of oxadiazolidinedione derivatives as quisqualic acid analogues and their evaluation at a quisqualate-sensitized site in the rat hippocampus” (J Med Chem, 1994)
